Measurements as given in ChEMBL document CHEMBL5029150, “Controlling Intramolecular Interactions in the Design of Selective, High-Affinity Ligands for the CREBBP Bromodomain” (J Med Chem, 2021).
Active and inactive are the calls of the source. The calls are words filed in the database; no cut-off is given here.

What was measured:
Settings in all cases: dose microM <=1
[1] = biological target: T1, ATPase family AAA domain-containing protein 2B (Homo sapiens) (UniProt Q9ULI0); assay: Binding affinity to human ATAD2B assessed as dissociation constant up to 1 uM by BROMOscan assay
T1 sequence (whole entry): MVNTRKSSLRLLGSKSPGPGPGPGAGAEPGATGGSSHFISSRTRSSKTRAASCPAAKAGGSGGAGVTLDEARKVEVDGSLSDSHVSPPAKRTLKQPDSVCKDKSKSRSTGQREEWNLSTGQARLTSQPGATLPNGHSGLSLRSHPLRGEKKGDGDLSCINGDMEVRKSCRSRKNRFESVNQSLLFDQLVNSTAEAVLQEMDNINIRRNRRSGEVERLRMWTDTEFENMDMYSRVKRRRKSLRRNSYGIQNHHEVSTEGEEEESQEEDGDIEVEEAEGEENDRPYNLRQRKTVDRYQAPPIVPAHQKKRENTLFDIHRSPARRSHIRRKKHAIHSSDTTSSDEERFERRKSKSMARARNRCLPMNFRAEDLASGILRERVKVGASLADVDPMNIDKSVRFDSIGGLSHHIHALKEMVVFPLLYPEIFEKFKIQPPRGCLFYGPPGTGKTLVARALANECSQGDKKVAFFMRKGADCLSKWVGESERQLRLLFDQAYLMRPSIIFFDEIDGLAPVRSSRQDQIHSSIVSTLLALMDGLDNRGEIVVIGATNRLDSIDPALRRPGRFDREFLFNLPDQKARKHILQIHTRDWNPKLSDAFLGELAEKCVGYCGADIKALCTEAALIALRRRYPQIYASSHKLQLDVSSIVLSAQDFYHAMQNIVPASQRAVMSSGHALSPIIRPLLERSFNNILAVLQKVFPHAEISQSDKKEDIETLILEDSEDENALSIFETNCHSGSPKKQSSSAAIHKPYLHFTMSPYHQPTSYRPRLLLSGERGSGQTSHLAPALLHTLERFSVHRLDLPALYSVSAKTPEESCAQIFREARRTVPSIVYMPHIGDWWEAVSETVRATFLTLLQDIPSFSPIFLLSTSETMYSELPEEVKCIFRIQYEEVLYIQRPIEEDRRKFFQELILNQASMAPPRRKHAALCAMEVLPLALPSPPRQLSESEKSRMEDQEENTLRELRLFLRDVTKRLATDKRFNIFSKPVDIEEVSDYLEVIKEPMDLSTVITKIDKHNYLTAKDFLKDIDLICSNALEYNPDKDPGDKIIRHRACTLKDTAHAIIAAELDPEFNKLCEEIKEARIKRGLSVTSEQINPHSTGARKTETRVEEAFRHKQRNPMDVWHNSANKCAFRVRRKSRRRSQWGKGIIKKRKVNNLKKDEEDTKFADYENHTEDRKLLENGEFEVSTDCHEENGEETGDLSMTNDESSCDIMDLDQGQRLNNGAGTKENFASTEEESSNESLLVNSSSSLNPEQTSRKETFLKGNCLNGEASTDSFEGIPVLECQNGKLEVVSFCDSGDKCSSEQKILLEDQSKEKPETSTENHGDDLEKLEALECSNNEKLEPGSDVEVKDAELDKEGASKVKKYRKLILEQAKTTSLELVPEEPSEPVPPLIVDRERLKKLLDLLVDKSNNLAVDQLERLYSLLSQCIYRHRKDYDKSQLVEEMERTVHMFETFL
Outline: (§1)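 BROMOscan competition binding panel of 12 phylogenetically diverse bromodomains, including the CREBBP and EP300 bromodomains.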

[2] = biological target: Histone acetyltransferase KAT2B (Homo sapiens) (UniProt Q92831); assay: Binding affinity to human PCAF assessed as dissociation constant up to 1 uM by BROMOscan assay; outline: as §1
[3] = biological target: T2, Transcription intermediary factor 1-alpha (Homo sapiens) (UniProt O15164); assay: Binding affinity to human TRIM24 assessed as dissociation constant up to 1 uM by BROMOscan assay; outline: as §1
T2 sequence (whole entry): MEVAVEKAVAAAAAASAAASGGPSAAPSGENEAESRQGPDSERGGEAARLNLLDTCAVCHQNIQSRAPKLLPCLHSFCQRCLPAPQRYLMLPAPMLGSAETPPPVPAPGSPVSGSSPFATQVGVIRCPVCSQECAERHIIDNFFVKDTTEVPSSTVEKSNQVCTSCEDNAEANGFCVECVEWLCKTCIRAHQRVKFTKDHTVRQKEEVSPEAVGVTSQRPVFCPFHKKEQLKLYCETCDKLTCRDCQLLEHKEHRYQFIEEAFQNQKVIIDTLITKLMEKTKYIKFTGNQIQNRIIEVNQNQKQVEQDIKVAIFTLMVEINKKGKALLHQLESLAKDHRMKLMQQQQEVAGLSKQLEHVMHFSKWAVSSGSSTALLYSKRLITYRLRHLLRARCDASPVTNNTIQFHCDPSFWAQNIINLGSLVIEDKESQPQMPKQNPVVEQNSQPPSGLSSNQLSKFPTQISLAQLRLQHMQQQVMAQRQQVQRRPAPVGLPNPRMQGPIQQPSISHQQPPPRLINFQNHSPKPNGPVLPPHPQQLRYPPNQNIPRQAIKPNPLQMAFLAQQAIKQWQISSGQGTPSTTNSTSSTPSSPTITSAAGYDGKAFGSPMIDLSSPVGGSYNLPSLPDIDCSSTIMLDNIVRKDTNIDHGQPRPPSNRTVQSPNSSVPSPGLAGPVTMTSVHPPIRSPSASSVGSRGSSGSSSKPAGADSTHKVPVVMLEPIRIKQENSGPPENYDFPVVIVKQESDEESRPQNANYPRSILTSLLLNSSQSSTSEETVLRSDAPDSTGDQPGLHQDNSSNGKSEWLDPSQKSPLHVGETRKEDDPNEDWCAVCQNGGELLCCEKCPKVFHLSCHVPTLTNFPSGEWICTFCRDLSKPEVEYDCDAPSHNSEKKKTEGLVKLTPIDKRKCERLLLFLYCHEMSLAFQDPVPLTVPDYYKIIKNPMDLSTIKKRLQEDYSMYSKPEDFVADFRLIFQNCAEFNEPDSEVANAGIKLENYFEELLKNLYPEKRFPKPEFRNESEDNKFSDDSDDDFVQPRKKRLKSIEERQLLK

Histone acetyltransferase KAT2B (Homo sapiens), sequence (Q92831 whole entry, looked up): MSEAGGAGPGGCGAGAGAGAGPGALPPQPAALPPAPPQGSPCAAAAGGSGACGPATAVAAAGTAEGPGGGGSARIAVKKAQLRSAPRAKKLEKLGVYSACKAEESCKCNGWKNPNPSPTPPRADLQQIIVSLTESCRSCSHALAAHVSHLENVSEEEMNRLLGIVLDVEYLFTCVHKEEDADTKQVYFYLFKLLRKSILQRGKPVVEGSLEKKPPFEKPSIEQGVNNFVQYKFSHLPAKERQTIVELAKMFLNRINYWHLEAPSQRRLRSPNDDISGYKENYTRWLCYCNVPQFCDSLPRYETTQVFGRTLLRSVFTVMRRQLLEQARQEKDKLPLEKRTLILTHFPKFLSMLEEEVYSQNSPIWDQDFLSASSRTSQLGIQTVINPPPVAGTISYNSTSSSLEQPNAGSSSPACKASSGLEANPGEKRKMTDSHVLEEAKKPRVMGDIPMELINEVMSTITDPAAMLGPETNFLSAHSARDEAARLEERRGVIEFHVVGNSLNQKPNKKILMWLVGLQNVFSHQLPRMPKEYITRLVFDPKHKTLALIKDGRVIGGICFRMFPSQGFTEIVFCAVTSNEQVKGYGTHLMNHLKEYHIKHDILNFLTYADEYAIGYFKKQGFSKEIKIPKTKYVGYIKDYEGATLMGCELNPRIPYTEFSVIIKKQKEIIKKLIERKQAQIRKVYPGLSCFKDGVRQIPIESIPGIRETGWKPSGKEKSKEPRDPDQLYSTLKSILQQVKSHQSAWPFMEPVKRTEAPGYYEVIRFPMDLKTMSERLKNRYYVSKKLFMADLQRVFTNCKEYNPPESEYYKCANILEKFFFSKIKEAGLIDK

Activity [1] | Activity [2] | Activity [3] | SMILES
inactive | inactive | inactive | COc1ccc2c(c1)N(CCC/C=C/c1cccc3c1N[C@H](C)CC(=O)N3)CCC2
inactive | inactive | inactive | COc1ccc2c(c1)N(CCC/C=C/c1cccc3c1N[C@@H](C)CC(=O)N3)CCC2
